Measured values from ChEMBL document CHEMBL4364265, “Oridonin derivatives as potential anticancer drug candidates triggering apoptosis through mitochondrial pathway in the liver cancer cells” (Eur J Med Chem, 2019).
Activity calls are given as the source filed them. No cut-off for these calls is given here.

What was measured:
L02 = test: Cytotoxicity against human LO2 cells incubated for 72 hrs by CCK8 cells; assay type: cell-based; details: L02, 72 h
Procedure, shortened: (§1)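 CCK-8 proliferation assay. 10,000 cells per well were preincubated 24 h at 37 °C with 5% CO2, then given compound dissolved in DMSO and incubated 72 h. CCK-8 was added for 4 h and absorbance read at 450 nm. IC50 was taken from dose-response curves as mean ± SEM of at least three independent experiments, with paclitaxel as positive control. HepG2 and L-O2 were grown in DMEM/10% FBS; A549 and RPMI-8226 in RPMI 1640/10% FBS.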

RPMI-8226 = test: Antiproliferative activity against human RPMI8226 cells incubated for 72 hrs by CCK8 cells; assay type: functional, cell-based; details: RPMI-8226, 72 h; procedure, shortened: as §1
HepG2 [1] = test: Antiproliferative activity against human HepG2 cells incubated for 72 hrs by CCK8 cells; assay type: functional, cell-based; details: HepG2, 72 h; procedure, shortened: as §1
A549 = test: Antiproliferative activity against human A549 cells incubated for 72 hrs by CCK8 cells; assay type: functional, cell-based; details: A549, 72 h; procedure, shortened: as §1
[2] = Selectivity index, ratio of IC50 for human LO2 cells to IC50 for human PLC/PRF/5 cells
Procedure, shortened: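 L-O2 and PLC/PRF/5 cells were grown in DMEM with 10% FBS at 37 °C and 5% CO₂. For CCK-8 proliferation, 10,000 cells per well were pre-incubated 24 h, then exposed to compound in DMSO for 72 h. CCK-8 was added for 4 h and A450 read. IC50 came from dose–response curves; SI is IC50(L-O2)/IC50(PLC/PRF/5).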

PLC-PRF-5 [3] = test: Antiproliferative activity against human PLC/PRF/5 cells incubated for 72 hrs by CCK8 cells; assay type: functional, cell-based; details: PLC-PRF-5, 72 h
HepG2 [4] = test: Inhibition of colony formation in human HepG2 cells at 0.1 to 1 uM incubated for 10 days by crystal violet staining based microscopic method; assay type: functional, cell-based
Procedure, shortened: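 Five hundred cells plated per 30 mm dish and left 12 h. Medium with compound was added (0, 0.1, 0.5, 1 µM) or DMSO as negative control, and cells grew 10 days. Colonies were fixed in methanol 15 min, stained with 0.1% crystal violet 15 min, photographed and counted. Colony size was checked by microscope. Relative colony number is mean ± SD of ≥3 independent experiments.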

PLC-PRF-5 [5] = test: Antitumour activity against human PLC/PRF/5 cells xenografted in nude mouse assessed as reduction in tumour weight at 10 mg/kg, iv administrated once every 3 days for 4 weeks relative to control; assay type: functional
Procedure, shortened: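 PLC/PRF/5 xenograft. 2 × 10^7 cells in 0.2 mL saline were injected s.c. into the right forelimb of nude mice. At about 120 mm3, mice were randomized into 3 groups of 6 and dosed i.v. at 10 mg/kg once every three days for 4 weeks. Vehicle was 10% N-methylpyrrolidone/12% Tween-80/78% saline. Volume (a×b²/2) and body weight were recorded daily, and tumors were excised and weighed at the end.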

PLC-PRF-5 [6] = test: Inhibition of colony formation in human PLC/PRF/5 cells assessed as decrease in colony size at 0.1 to 1 uM incubated for 10 days by crystal violet staining based microscopic method
PLC-PRF-5 [7] = test: Antiproliferative activity against human PLC/PRF/5 cells incubated for 72 hrs in presence of oridonin by CCK8 cells; assay type: functional, cell-based; details: PLC-PRF-5, 72 h
HepG2 [8] = test: Antiproliferative activity against human HepG2 cells incubated for 72 hrs in presence of oridonin by CCK8 cells; assay type: functional, cell-based; details: HepG2, 72 h

SMILES	IC50 (RPMI-8226) [µM]	IC50 (HepG2 [1]) [µM]	IC50 (A549) [µM]	further results
C=C1C(=O)[C@]23[C@H](OC(=O)/C=C/c4ccc(OC)c(OC)c4)[C@H]1CC[C@H]2[C@@]12CO[C@]3(O)[C@@H](O)[C@@H]1C(C)(C)CC[C@@H]2O	5.77	1.98	24.9	IC50 (L02): 1.85 µM; Ratio IC50 [2]: 1.8; IC50 (PLC-PRF-5 [3]): 1.03 µM; inhibition (HepG2 [4]): Active
C=C1C(=O)[C@]23[C@H](OC(=O)c4ccc(F)cc4)[C@H]1CC[C@H]2[C@@]12CO[C@]3(O)[C@@H](O)[C@@H]1C(C)(C)CC[C@@H]2O	14.3	3.1	14.7	–
C=C1C(=O)[C@]23[C@H](O)[C@H]1CC[C@H]2[C@@]12CO[C@]3(O)[C@@H](O)[C@@H]1C(C)(C)CC[C@@H]2O [ORIDONIN]	9.25	8.12	30.4	Activity (PLC-PRF-5 [5]): inactive; IC50 (L02): 17.5 µM; Ratio IC50 [2]: 2.4; inhibition (PLC-PRF-5 [6]): Active; IC50 (PLC-PRF-5 [3]): 7.41 µM; inhibition (HepG2 [4]): Active
C=C1C(=O)[C@]23[C@H](OC(=O)CCc4ccc(OC)c(OC)c4)[C@H]1CC[C@H]2[C@@]12CO[C@]3(O)[C@@H](O)[C@@H]1C(C)(C)CC[C@@H]2O	10.1	9.63	22.8	–
CC(=O)O[C@H]1C(=O)[C@@]2(C)[C@H]([C@H](OC(=O)c3ccccc3)[C@]3(O)C[C@H](OC(=O)[C@H](O)[C@@H](NC(=O)c4ccccc4)c4ccccc4)C(C)=C1C3(C)C)[C@]1(OC(C)=O)CO[C@@H]1C[C@@H]2O [PACLITAXEL]	1.53	0.18	0.39	–
C=C1C(=O)[C@]23[C@H](OC(=O)c4ccc(OCc5ccccc5)cc4F)[C@H]1CC[C@H]2[C@@]12CO[C@]3(O)[C@@H](O)[C@@H]1C(C)(C)CC[C@@H]2O	17.5	16	14	–
C=C1C(=O)[C@@]23C(=O)[C@H]4OC[C@]5([C@@H](OC(C)=O)CCC(C)(C)[C@@H]45)[C@@H]2CC[C@@H]1[C@H]3O	–	2.07	–	–
C=C1C(=O)[C@]23[C@H](OC(=O)CCc4cc(OC)c(OC)c(OC)c4)[C@H]1CC[C@H]2[C@@]12CO[C@]3(O)[C@@H](O)[C@@H]1C(C)(C)CC[C@@H]2O	12.4	12.6	11	–
C=C1C(=O)[C@]23[C@H](OC(=O)c4ccc(F)c(NC(=O)Cc5ccc(OC)c(OC)c5)c4)[C@H]1CC[C@H]2[C@@]12CO[C@]3(O)[C@@H](O)[C@@H]1C(C)(C)CC[C@@H]2O	19	3.76	17.2	–
C=C1C(=O)[C@]23[C@H](OC(=O)c4ccc(CCl)cc4)[C@H]1CC[C@H]2[C@@]12CO[C@]3(O)[C@@H](O)[C@@H]1C(C)(C)CC[C@@H]2O	5.01	5.66	16.7	–
C=C1C(=O)[C@]23[C@H](OC(=O)c4ccc(F)c(NC(=O)c5ccc(OC(F)(F)F)cc5)c4)[C@H]1CC[C@H]2[C@@]12CO[C@]3(O)[C@@H](O)[C@@H]1C(C)(C)CC[C@@H]2O	10.5	6.54	20.9	–
C=C1C(=O)[C@]23[C@H](OC(=O)CCc4ccc(OC)cc4)[C@H]1CC[C@H]2[C@@]12CO[C@]3(O)[C@@H](O)[C@@H]1C(C)(C)CC[C@@H]2O	9.42	8.99	14	–
COc1ccc(/C=C/C(=O)O)cc1 [4-METHOXYCINNAMIC ACID]	–	> 100	–	IC50 (PLC-PRF-5 [7]): 6.55 µM; IC50 (HepG2 [8]): 8.56 µM; IC50 (PLC-PRF-5 [3]): > 100 µM
C=C1C(=O)[C@]23[C@H](OC(=O)CCCCC4CCSS4)[C@H]1CC[C@H]2[C@@]12CO[C@]3(O)[C@@H](O)[C@@H]1C(C)(C)CC[C@@H]2O (some centres not stated)	> 100	32.3	> 100	–
C=C1C(=O)[C@]23[C@H](O)[C@H]1CC[C@H]2[C@@]12CO[C@@]3(O)[C@@H](O)[C@@H]1C(C)(C)CC[C@@H]2OC(C)=O	11	5.67	10.9	–
C=C1C(=O)[C@@]23C(=O)[C@@H](OC(C)=O)[C@@H]4C(C)(C)CC[C@H](OC(C)=O)[C@@]4(COC(C)=O)[C@@H]2CC[C@@H]1[C@H]3OC(C)=O	13.9	5.4	10.5	–
C=C1C(=O)[C@]23[C@H](OC(=O)[C@H](CC(C)C)NC(=O)OC(C)(C)C)[C@H]1CC[C@H]2[C@@]12CO[C@]3(O)[C@@H](O)[C@@H]1C(C)(C)CC[C@@H]2O	–	0.98	–	IC50 (L02): 6.3 µM; Ratio IC50 [2]: 2.4; IC50 (PLC-PRF-5 [3]): 2.67 µM; inhibition (HepG2 [4]): Active
C=C1C(=O)[C@]23[C@H](OC(=O)Cc4cc(OC)c(OC)c(OC)c4)[C@H]1CC[C@H]2[C@@]12CO[C@]3(O)[C@@H](O)[C@@H]1C(C)(C)CC[C@@H]2O	10.9	8.79	37.5	–
C=C1C(=O)[C@]23[C@H](OC(=O)/C=C/c4cc(OC)c(OC)c(OC)c4)[C@H]1CC[C@H]2[C@@]12CO[C@]3(O)[C@@H](O)[C@@H]1C(C)(C)CC[C@@H]2O	5.98	5.98	8.8	–
C=C1C(=O)[C@]23[C@H](OC(=O)c4ccc(C#N)cc4)[C@H]1CC[C@H]2[C@@]12CO[C@]3(O)[C@@H](O)[C@@H]1C(C)(C)CC[C@@H]2O	35.2	36.6	17.4	–
C=C1C(=O)[C@]23[C@H](OC(=O)c4ccc(OC)c(OCCBr)c4)[C@H]1CC[C@H]2[C@@]12CO[C@]3(O)[C@@H](O)[C@@H]1C(C)(C)CC[C@@H]2O	8.65	9.76	11.5	–
C=C1C(=O)[C@]23[C@H](OC(=O)c4cc(F)ccc4F)[C@H]1CC[C@H]2[C@@]12CO[C@]3(O)[C@@H](O)[C@@H]1C(C)(C)CC[C@@H]2O	12.2	26	10.7	–
C=C1C(=O)[C@]23[C@H](OC(=O)c4cccnc4Cl)[C@H]1CC[C@H]2[C@@]12CO[C@]3(O)[C@@H](O)[C@@H]1C(C)(C)CC[C@@H]2O	15.8	27.5	31.1	–
C=C1C(=O)[C@]23[C@H](OC(=O)c4ccc(F)c(NC(=O)c5ccc(OC)c(OCc6ccccc6)c5)c4)[C@H]1CC[C@H]2[C@@]12CO[C@]3(O)[C@@H](O)[C@@H]1C(C)(C)CC[C@@H]2O	6.71	8.2	11	–
C=C1C(=O)[C@]23[C@H](OC(=O)c4ccc(F)c(F)c4F)[C@H]1CC[C@H]2[C@@]12CO[C@]3(O)[C@@H](O)[C@@H]1C(C)(C)CC[C@@H]2O	14.7	15.4	12.4	–
C=C1C(=O)[C@]23[C@H](OC(=O)[C@@H]4OC(c5ccc(OC)cc5)N(C(=O)OC(C)(C)C)[C@H]4c4ccccc4)[C@H]1CC[C@H]2[C@@]12CO[C@]3(O)[C@@H](O)[C@@H]1C(C)(C)CC[C@@H]2O (some centres not stated)	16.6	44.6	22.6	–
C=C1C(=O)[C@]23[C@H](O)[C@H]1CC[C@H]2[C@@]12CO[C@]3(O)[C@@H](OC(C)=O)[C@@H]1C(C)(C)CC[C@@H]2OC(C)=O	13	12.3	10.5	–
